GPR7 antag: human neuropeptides B/W receptor 1 antagonism; P48145; GPR7-expressing cells, fluorescence antagonist assay; inhibition, % at 4.4 µM; 290,000 compounds, 1.1% hits; AID 1861; in the data active = inhibition above about 16%, passing the limit was not always enough;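 also: cells stimulated with the agonist NPW; 0% = agonist with vehicle and 100% = vehicle without agonist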
CHO parental Ca: counter-screen for OX1R antagonists: effect in parental CHO cells; 330,000 compounds, 0.63% hits; parental CHO-K1, ATP-induced calcium, Fluo-8 fluorescence; inhibition, % at 5.6 µM;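 active = inhibition above that plate's mean sample inhibition plus 3 SD, cut at about 26% in these data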;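 also: 0% = ATP-challenged DMSO wells and 100% = DMSO wells without ATP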
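Assay system: untransfected parental CHO cell line. Also added: ATP agonist challenge. Dosing: one dose, 5.6 µM nominal. Measured by: Fluo-8 fluorescence. Read-out: % inhibition. Benchmarks: ATP wells versus no-ATP DMSO wells. Repeats: no replicates.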
OX1R antag-1: blocks the human orexin 1 receptor; inhibition, % at 6.6 µM; AID 485270; OX1R-expressing cells, FRET antagonist read-out; 330,000 compounds, 1.8% hits; O43613; in the data active = inhibition mostly above about 38%, no sharp cut-off; inactive = mostly below about 40%;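 also: 0% = agonist challenge alone and 100% = reference antagonist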
TAAR1 ag: agonists of human TAAR1. 360,000 compounds, 0.99% hits. activation, % at 3 µM. Q96RJ0. CHO RD-HGA16 TAAR1, Fluo-8 calcium fluorescence; vehicle wells 0%, saturating PEA agonist 100%;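 active = activation above the mean activation of all test compounds in the run plus 3 SD, cut at about 38% in these data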
Target sequence (Q96RJ0 whole entry, looked up): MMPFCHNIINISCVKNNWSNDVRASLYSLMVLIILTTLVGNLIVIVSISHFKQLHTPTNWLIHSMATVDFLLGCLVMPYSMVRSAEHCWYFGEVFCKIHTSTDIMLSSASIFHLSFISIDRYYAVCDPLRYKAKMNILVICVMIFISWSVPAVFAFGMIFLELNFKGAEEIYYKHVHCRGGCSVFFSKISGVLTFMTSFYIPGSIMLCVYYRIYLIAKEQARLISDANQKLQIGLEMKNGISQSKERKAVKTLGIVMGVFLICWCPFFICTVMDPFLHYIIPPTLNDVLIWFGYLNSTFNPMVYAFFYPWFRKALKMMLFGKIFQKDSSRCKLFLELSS
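Assay system – CHO-derived RD-HGA16 cells with stable Gα16 and human TAAR1 · Compound dosing – one-point dosing at 3 µM (nominal) · Incubation – 17-24 h seeding, 75 min 37 °C dye, 30 min RT · Measured by – kinetic Fluo-8 calcium fluorescence · Control set – DMSO vehicle as 0%, PEA at EC100 as 100% · Repeats – single well for each compound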
TAAR1 antagonist: human TAAR1 antagonism; 360,000 compounds, 1.5% hits; Q96RJ0; AID 624466; CHO RD-HGA16 TAAR1, Fluo-8 calcium fluorescence, antagonist; inhibition, % at 3 µM;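 active = inhibition above a per-plate cutoff, the mean inhibition of test compounds on that plate plus 3 SD, cut at about 49% in these data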;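 also: 0% = DMSO plus EC80 beta-PEA response and 100% = DMSO alone without agonist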
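Test system – hTAAR1-expressing CHO RD-HGA16 cells, Gα16-coupled · Also added – β-PEA at EC80 concentration, post-compound challenge · Compound – 3 µM, single point · Incubation – dye loading 75 min at 37 °C, then 30 min room temperature · Measured by – Fluo-8 intracellular calcium dye fluorescence, real-time kinetic reads · Benchmarks – vehicle and agonist controls · Replicates – singlicate, one well per test compound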
OX1R antag-2: human HCRTR1 antagonism; O43613; CHO/OX1R cells, Fluo-8 calcium fluorescence, orexin A; inhibition, % at 5 µM; 330,000 compounds, 0.43% hits;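 active = inhibition above its plate's threshold, mean inhibition of all tested compounds on the plate plus 3 SD, cut at about 37% in these data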;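 also: 0% = orexin A challenge wells and 100% = SB-334867-A antagonist wells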
The depositor's hits bear a star; nt = not tested or not shown. The list is not random: actives were taken first. Their share in the collection is about 4.5%.

SMILES | GPR7 antag | CHO parental Ca | OX1R antag-1 | TAAR1 ag | TAAR1 antagonist | OX1R antag-2
O=C1c2ccccc2C(=O)N1CCc1nc2ccccc2c(=O)n1-c1ccccn1 | -16 | -7 | 62* | 22 | 23 | -12
CCOc1ccccc1CNS(=O)(=O)c1ccc(-c2cnc(C3CC3)o2)cc1 | 1 | 33* | 45 | 4 | 58* | 24
OC(c1cc(C(F)(F)F)nc2c(Cl)cc(Cl)cc12)C1CCCCN1 (centres undefined) | 45* | 3 | 8 | 37 | 17 | -13
Oc1cc(NCc2ccc(F)cc2)cc2cccnc12 | nt | -17 | 21 | 5 | -14 | -20
CC(C)NS(=O)(=O)c1ccc(CCC(=O)Nc2cc(Cl)ccc2Oc2ccccc2)cc1 | 5 | 44* | 59 | nt | nt | 31
Cc1c(C)c2ccc(OC(C)C(=O)NCc3ccccn3)cc2oc1=O (centres undefined) | 0 | -13 | 11 | 1 | 5 | -9
N#CC1=C(N)N2C(=C(C#N)C13CCCCC3)SC1CCCCC12O (centres undefined) | -4 | 33* | 5 | 20 | 37 | 14
O=C1C(F)=CC(COC(c2ccccc2)(c2ccccc2)c2ccccc2)OC1n1cc(F)c(=O)[nH]c1=O (centres undefined) | nt | nt | nt | 9 | 54* | nt
Cc1nc2scc(-c3ccc(C(C)(C)C)cc3)c2c(=O)n1N | -6 | 0 | 19 | 10 | 51* | -1
N#C/C(=C\c1ccc(N2CCCCC2)o1)C(N)=O | -16 | -4 | 42* | 23 | 13 | 1
COc1ccc(Cc2nnc(NC(=O)CSc3ccc(C)cc3)s2)cc1OC | -8 | -42 | 11 | 112* | 87* | -62
O=C(Nc1ccc(F)cc1)c1cc(-c2ccncc2)nc2c(Cl)cccc12 | -27 | -2 | 19 | 0 | -2 | -26
O=C(NCC(=O)N(CCc1ccccc1)C(C(=O)NC1CCCC1)c1cccnc1)c1ccco1 (centres undefined) | -9 | -9 | 7 | nt | nt | -32
Cc1nn(-c2ccccc2)c2sc(C(=O)NNC(=O)COc3ccccc3)cc12 | -2 | -6 | 49* | 2 | -6 | -9
O=C(Nc1ccc(NC(=O)c2cc3ccccc3o2)cc1)c1ccc2c(c1)OCCO2 | -8 | 17 | 14 | 4 | -13 | -20
O=S(=O)(NCc1ccccc1)c1ccc(-c2cnc(C3CC3)o2)cc1 | -2 | -11 | 16 | -1 | 2 | -4
O=C(NCc1ccccc1F)c1ccc(S(=O)(=O)N2CCCC2)cc1 | nt | nt | nt | 2 | 21 | nt
CSc1ccccc1NC(=O)c1cc(-c2ccco2)on1 | -2 | -2 | 66* | 7 | -1 | -7
c1ccc(Cn2ccnc2C2OCCO2)cc1 | nt | nt | nt | 1 | -8 | nt
CC(=O)Nc1nc(-c2ccc3c(c2)CCN3C(=O)C2CC2)c(C)s1 | -5 | -10 | 48* | 2 | -11 | -11
COc1cc(C(=S)N2CCOCC2)cc(OC)c1OC(=O)c1ccccc1[N+](=O)[O-] | -12 | -22 | 34* | 18 | 13 | -15
COc1ccc(CCn2c(=N)c(C(=O)NCCN3CCOCC3)cc3c(=O)n4ccccc4nc32)cc1OC | -2 | -3 | 50* | 2 | -10 | -7
Cc1cc2nn(-c3cccc4ccccc34)nc2cc1NC(=O)c1cccs1 | 1 | -7 | 57* | 1 | 15 | -1
N/C(=N\OC(=O)Oc1ccccc1)c1cccc([N+](=O)[O-])c1 | -7 | 0 | 51 | 5 | 5 | -5
CCn1c(SCC(=O)c2cc(C)n(CC3CCCO3)c2C)nc2ccccc21 (centres undefined) | -4 | -8 | 77* | 17 | 15 | -21
O=C(Nc1ccc(Cc2ccncc2)cc1)c1ccc(Cl)c([N+](=O)[O-])c1 | -7 | 83* | 128* | 12 | 74* | 77*
COC(=O)C1=C(C)N(Cc2ccccc2C(F)(F)F)C(=NCc2ccc(OC)cc2)NC1c1ccccc1C(F)(F)F (centres undefined) | nt | nt | nt | -1 | -18 | nt
COc1ccc(OC)c2c1C(=O)C(Cl)=C(Cl)C2=O | -1 | 75* | 104* | 12 | 71* | 69*
Cc1ccc(C(=O)OCc2nnc(-c3ccccc3)o2)s1 | nt | -1 | 11 | 4 | -4 | -17
COc1cccc(C2c3[nH]c4ccccc4c3C[C@H]3C(=O)N(c4ccccc4C(=O)N4CCCC4C(=O)O)C(=O)N23)c1 (some centres undefined) | -1 | -14 | 4 | 1 | -14 | -13
